Experimental data from different studies.
Each line is one published result; the experiments were not run side by side.
CDK3: Cyclin-dependent kinase 3 (CDK3, Homo sapiens, UniProt Q00526)
CDK3 with cyclin E: Cyclin-dependent kinase 3, with cyclin E (CDK3, Homo sapiens, UniProt Q00526)
CDK3 with cyclin E2: Cyclin-dependent kinase 3, with cyclin E2 (CDK3, Homo sapiens, UniProt Q00526)

SMILES | target | assay | conditions | measurement | value
Cc1cc(-n2nc(Cc3cc(F)cc(C(F)(F)F)c3)nc2C)ccc1C(N)=O | CDK3 | cell-free assay, competition with immobilised ligand | 1 µM | remaining binding | 100%
Cc1cc(NC(=O)c2cccc3cc(-c4cccc5[nH]nc(N)c45)ccc23)ccc1F | CDK3 with cyclin E | enzyme activity, inhibitor | 0.1 µM | activity vs control | 96%
O=C(Nc1cnn(-c2csc(C(=O)NC3COC3)c2)c1)Nc1ccccc1Cl | CDK3 with cyclin E2 | enzyme activity, inhibitor | 5 µM | remaining activity | 95.8%
CNC(=O)c1cc(Oc2ccc(NC(=O)Nc3ccc(Cl)c(C(F)(F)F)c3)cc2)ccn1 | CDK3 with cyclin E | enzyme activity, inhibitor | 10 µM | inhibition | 0%
CC(C)c1ccc(NC(=O)c2cccs2)c(-c2nc3ccccc3[nH]c2=O)c1 | CDK3 with cyclin E | enzyme activity, inhibitor | 1 µM | activity vs control | 109%
CCCS(=O)(=O)Nc1ccc(F)c(C(=O)c2c[nH]c3ncc(-c4ccc(Cl)cc4)cc23)c1F | CDK3 with cyclin E | enzyme activity, inhibitor | 1 µM | inhibition | < 10%
Cc1ccc(C(=O)Nc2ccc(CN3CCN(C)CC3)c(C(F)(F)F)c2)cc1C#Cc1cnc2cccnn12 | CDK3 | enzyme activity, inhibitor | 23.5 nM | remaining activity | 95%
Cc1cc(NC(=O)c2cccc(S(F)(F)(F)(F)F)c2)cc(-n2ccn3nc(-c4cccnc4)cc23)c1 | CDK3 | cell-free assay, competition with immobilised ligand | 1 µM | remaining binding | 100%
Cc1sc(C(=O)NC2COC2)cc1-n1cc(NC(=O)Nc2c(F)cccc2Cl)cn1 | CDK3 with cyclin E | enzyme activity, inhibitor | 10 µM | remaining activity | 91.2%
CN(C)c1ncnc(-c2ccc3nc(Nc4cc(CN5CCN(C(=O)CC(F)(F)F)CC5)ccn4)[nH]c3c2)c1Cl | CDK3 | cell-free assay, competition with immobilised ligand | 1 µM | remaining binding | 86%
Cc1ccc(Nc2nccc(N(C)c3ccc4c(C)n(C)nc4c3)n2)cc1S(N)(=O)=O | CDK3 with cyclin E | enzyme activity, inhibitor | 10 µM | inhibition | 8%
CN1CC(Oc2cnc(C#N)cc2-c2ccn3nc(NC(=O)C4CC4)cc3c2)C1 | CDK3 with cyclin E | enzyme activity, inhibitor | 1 µM | inhibition | 4%
CC(C)(O)[C@H]1CC[C@H](Nc2ccc3ncc(-c4cccc(C(F)(F)F)c4)n3n2)CC1 | CDK3 with cyclin E | enzyme activity, inhibitor | 1 µM | remaining activity | 105%
CCCCN(CCCC)C(=O)CN1C[C@H](c2cc(OC)c3c(c2)OCO3)[C@@H](C(=O)O)[C@@H]1CC(C)(C)CCC | CDK3 | cell-free assay, competition with immobilised ligand | 1 µM | remaining binding | 100%
O=C1Nc2ccc(Cl)cc2C1=Cc1cc(Cl)c(O)c(Cl)c1 | CDK3 with cyclin E | cell-free assay | 0.5 µM | remaining signal | 85.4%
CC(C)(C)c1nc2c(s1)c1nc(N)ncc1c1ccc(NS(=O)(=O)c3c(F)cccc3F)c(F)c12 | Cyclin-dependent kinase 3, with cyclin C (CDK3, Homo sapiens, UniProt Q00526) | enzyme activity, inhibitor, radiometric | 1 µM | remaining activity | 97%
CCN(CC)CCNC(=O)c1c(C)[nH]c(/C=C2\C(=O)Nc3ccc(F)cc32)c1C | CDK3 with cyclin E | enzyme activity, inhibitor | 0.3 µM | inhibition | 1%
COc1cccc(CNC(=O)c2nc3scc(COCc4ccc(C(=O)O)cc4)c3c(=O)[nH]2)c1 | CDK3 | cell-free assay, competition with immobilised ligand | 1 µM | remaining binding | 100%
CS(=O)(=O)Nc1cccc(-c2csc(NC(=O)CSc3nc4nccnc4c(=O)n3CCc3ccccc3)n2)c1 | Cyclin-dependent kinase 3, with cyclin E1 (CDK3, Homo sapiens, UniProt Q00526) | enzyme activity, inhibitor | 10 µM | inhibition | 2%
CN(C)CC#Cc1ccc(OCCCc2sc(N3CCc4cccc(C(=O)Nc5nc6ccccc6s5)c4C3)nc2C(=O)O)c(F)c1 | CDK3 | cell-free assay, competition with immobilised ligand | 1 µM | remaining binding | 68%
O=C(Nc1cnn(-c2csc(C(=O)NC3COC3)c2)c1)Nc1c(F)cccc1Cl | CDK3 with cyclin E2 | enzyme activity, inhibitor | 5 µM | remaining activity | 109%
NS(=O)(=O)c1cc(NC(=O)C2(c3ccccc3Cl)CC2)ccc1Oc1cccc(Cl)c1 | CDK3 | cell-free assay, competition with immobilised ligand | 1 µM | remaining binding | 90%
O=C1NC(=O)c2cc(Nc3ccc(F)cc3)c(Nc3ccc(F)cc3)cc21 | CDK3 with cyclin E | cell-free assay | 0.5 µM | remaining signal | 98.9%
